Assay results: ChEMBL document CHEMBL1140914, “Synthesis and in vitro and in vivo evaluation of 18F-labeled positron emission tomography (PET) ligands for imaging the vesicular acetylcholine transporter” (J Med Chem, 2009)
Each block holds one compound with its values, some of them ahead of it.

Tests used:
[1] = Displacement of [3H]DTG from sigma2 receptor in rat liver membrane; assay type: cell membranes
In short: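 Rat liver membrane homogenate (~300 μg protein) incubated 2 h at room temperature with ~5 nM [3H]DTG plus 1 μM (+)-pentazocine to mask σ1 sites. Haloperidol 10 μM defines nonspecific binding. Filtered and counted.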

[2] = target: Sigma non-opioid intracellular receptor 1 (Cavia porcellus, UniProt Q60492); experiment: Displacement of [3H](+)-pentazocine from sigma1 receptor in guinea pig brain membrane by liquid scintillation counting; assay type: cell membranes
[3] = target: T1, Vesicular acetylcholine transporter (Homo sapiens, UniProt Q16572); experiment: Displacement of [3H]vesamicol from human vesicular acetylcholine transporter expressed in rat PC12 cells by liquid scintillation spectrometry; assay type: cell-based, PC-12
T1 sequence (Q16572 whole entry): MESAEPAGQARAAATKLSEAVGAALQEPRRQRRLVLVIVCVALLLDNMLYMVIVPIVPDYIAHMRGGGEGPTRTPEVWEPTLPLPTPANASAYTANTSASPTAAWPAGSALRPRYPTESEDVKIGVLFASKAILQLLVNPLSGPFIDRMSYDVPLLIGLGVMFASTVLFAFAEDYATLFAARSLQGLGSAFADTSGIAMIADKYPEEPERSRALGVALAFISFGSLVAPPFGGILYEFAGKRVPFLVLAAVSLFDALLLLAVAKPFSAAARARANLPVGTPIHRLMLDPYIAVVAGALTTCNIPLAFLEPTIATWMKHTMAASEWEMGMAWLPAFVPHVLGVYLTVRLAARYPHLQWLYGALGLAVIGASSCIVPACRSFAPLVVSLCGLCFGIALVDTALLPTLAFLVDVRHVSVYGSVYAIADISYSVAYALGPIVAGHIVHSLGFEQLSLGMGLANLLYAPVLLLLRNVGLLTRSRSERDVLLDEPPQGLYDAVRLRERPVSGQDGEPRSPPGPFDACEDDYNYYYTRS

[4] = Selectivity ratio of Ki for human vesicular acetylcholine transporter to Ki for sigma1 receptor in guinea pig brain membrane; assay type: cell membranes
[5] = test system: Bone; experiment: Drug uptake in Sprague-Dawley rat bone at 25 to 35 uCi, iv after 5 mins postinjection by […]; assay type: ADME, organism-based, Bone element; details: in vivo
In short: (§1)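 Mature male Sprague-Dawley rats (250–400 g) under 2–3% isoflurane got 25–35 μCi tracer in 100–150 μL saline via tail vein. Groups of at least 4 were euthanized at 5 min, 30 min, 1 h or 2 h. Brain was dissected into regions, and tissues were weighed and gamma counted against an injectate standard. Values are %ID/g, mean ± SD.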

[6] = test system: Brain; experiment: Drug uptake in Sprague-Dawley rat brain at 25 to 35 uCi, iv after 5 mins postinjection by […]; assay type: ADME, organism-based; details: in vivo; in short: as §1
[7] = test system: Liver; experiment: Drug uptake in Sprague-Dawley rat liver at 25 to 35 uCi, iv after 1 hr postinjection by […]; assay type: ADME, organism-based; details: in vivo; in short: as §1
[8] = test system: Liver; experiment: Drug uptake in Sprague-Dawley rat liver at 25 to 35 uCi, iv after 30 mins postinjection by […]; assay type: ADME, organism-based; details: in vivo, 0.5 h; in short: as §1
[9] = test system: Blood; experiment: Drug uptake in Sprague-Dawley rat blood at 25 to 35 uCi, iv after 1 hr postinjection by […]; assay type: ADME, organism-based; details: in vivo; in short: as §1
[10] = test system: Heart; experiment: Drug uptake in Sprague-Dawley rat heart at 25 to 35 uCi, iv after 2 hrs postinjection by […]; assay type: ADME, organism-based; details: in vivo; in short: as §1
[11] = test system: Muscle tissue; experiment: Drug uptake in Sprague-Dawley rat muscle at 25 to 35 uCi, iv after 1 hr postinjection by […]; assay type: ADME, organism-based; details: in vivo; in short: as §1
[12] = test system: Lung; experiment: Drug uptake in Sprague-Dawley rat lung at 25 to 35 uCi, iv after 2 hrs postinjection by […]; assay type: ADME, organism-based; details: in vivo; in short: as §1
[13] = Drug uptake in Sprague-Dawley rat fat at 25 to 35 uCi, iv after 30 mins postinjection by […]; assay type: ADME, organism-based, Adipose tissue; details: in vivo, 0.5 h; in short: as §1
[14] = test system: Heart; experiment: Drug uptake in Sprague-Dawley rat heart at 25 to 35 uCi, iv after 30 mins postinjection by […]; assay type: ADME, organism-based; details: in vivo, 0.5 h; in short: as §1
[15] = test system: Muscle tissue; experiment: Drug uptake in Sprague-Dawley rat muscle at 25 to 35 uCi, iv after 5 mins postinjection by […]; assay type: ADME, organism-based; details: in vivo; in short: as §1
[16] = test system: Bone; experiment: Drug uptake in Sprague-Dawley rat bone at 25 to 35 uCi, iv after 1 hr postinjection by […]; assay type: ADME, organism-based, Bone element; details: in vivo; in short: as §1
[17] = test system: Brain; experiment: Drug uptake in Sprague-Dawley rat brain at 25 to 35 uCi, iv after 30 mins postinjection by […]; assay type: ADME, organism-based; details: in vivo, 0.5 h; in short: as §1
[18] = Drug uptake in Sprague-Dawley rat fat at 25 to 35 uCi, iv after 2 hrs postinjection by […]; assay type: ADME, organism-based, Adipose tissue; details: in vivo; in short: as §1
[19] = test system: Blood; experiment: Drug uptake in Sprague-Dawley rat blood at 25 to 35 uCi, iv after 2 hrs postinjection by […]; assay type: ADME, organism-based; details: in vivo; in short: as §1
[20] = test system: Heart; experiment: Drug uptake in Sprague-Dawley rat heart at 25 to 35 uCi, iv after 5 mins postinjection by […]; assay type: ADME, organism-based; details: in vivo; in short: as §1
[21] = test system: Heart; experiment: Drug uptake in Sprague-Dawley rat heart at 25 to 35 uCi, iv after 1 hr postinjection by […]; assay type: ADME, organism-based; details: in vivo; in short: as §1
[22] = test system: Blood; experiment: Drug uptake in Sprague-Dawley rat blood at 25 to 35 uCi, iv after 30 mins postinjection by […]; assay type: ADME, organism-based; details: in vivo, 0.5 h; in short: as §1
[23] = test system: Blood; experiment: Drug uptake in Sprague-Dawley rat blood at 25 to 35 uCi, iv after 5 mins postinjection by […]; assay type: ADME, organism-based; details: in vivo; in short: as §1
[24] = test system: Brain; experiment: Drug uptake in Sprague-Dawley rat brain at 25 to 35 uCi, iv after 2 hrs postinjection by […]; assay type: ADME, organism-based; details: in vivo; in short: as §1
[25] = test system: Bone; experiment: Drug uptake in Sprague-Dawley rat bone at 25 to 35 uCi, iv after 2 hrs postinjection by […]; assay type: ADME, organism-based, Bone element; details: in vivo; in short: as §1
[26] = test system: Lung; experiment: Drug uptake in Sprague-Dawley rat lung at 25 to 35 uCi, iv after 1 hr postinjection by […]; assay type: ADME, organism-based; details: in vivo; in short: as §1
[27] = Drug uptake in Sprague-Dawley rat fat at 25 to 35 uCi, iv after 5 mins postinjection by […]; assay type: ADME, organism-based, Adipose tissue; details: in vivo; in short: as §1
[28] = test system: Kidney; experiment: Drug uptake in Sprague-Dawley rat kidney at 25 to 35 uCi, iv after 1 hr postinjection by […]; assay type: ADME, organism-based; details: in vivo; in short: as §1
[29] = test system: Muscle tissue; experiment: Drug uptake in Sprague-Dawley rat muscle at 25 to 35 uCi, iv after 2 hrs postinjection by […]; assay type: ADME, organism-based; details: in vivo; in short: as §1
[30] = test system: Bone; experiment: Drug uptake in Sprague-Dawley rat bone at 25 to 35 uCi, iv after 30 mins postinjection by […]; assay type: ADME, organism-based, Bone element; details: in vivo, 0.5 h; in short: as §1
[31] = test system: Liver; experiment: Drug uptake in Sprague-Dawley rat liver at 25 to 35 uCi, iv after 2 hrs postinjection by […]; assay type: ADME, organism-based; details: in vivo; in short: as §1
[32] = test system: Lung; experiment: Drug uptake in Sprague-Dawley rat lung at 25 to 35 uCi, iv after 5 mins postinjection by […]; assay type: ADME, organism-based; details: in vivo; in short: as §1
[33] = test system: Brain; experiment: Drug uptake in Sprague-Dawley rat brain at 25 to 35 uCi, iv after 1 hr postinjection by […]; assay type: ADME, organism-based; details: in vivo; in short: as §1
[34] = test system: Muscle tissue; experiment: Drug uptake in Sprague-Dawley rat muscle at 25 to 35 uCi, iv after 30 mins postinjection by […]; assay type: ADME, organism-based; details: in vivo, 0.5 h; in short: as §1
[35] = test system: Liver; experiment: Drug uptake in Sprague-Dawley rat liver at 25 to 35 uCi, iv after 5 mins postinjection by […]; assay type: ADME, organism-based; details: in vivo; in short: as §1
[36] = test system: Kidney; experiment: Drug uptake in Sprague-Dawley rat kidney at 25 to 35 uCi, iv after 2 hrs postinjection by […]; assay type: ADME, organism-based; details: in vivo; in short: as §1
[37] = test system: Lung; experiment: Drug uptake in Sprague-Dawley rat lung at 25 to 35 uCi, iv after 30 mins postinjection by […]; assay type: ADME, organism-based; details: in vivo, 0.5 h; in short: as §1
[38] = test system: Kidney; experiment: Drug uptake in Sprague-Dawley rat kidney at 25 to 35 uCi, iv after 30 mins postinjection by […]; assay type: ADME, organism-based; details: in vivo, 0.5 h; in short: as §1
[39] = test system: Kidney; experiment: Drug uptake in Sprague-Dawley rat kidney at 25 to 35 uCi, iv after 5 mins postinjection by […]; assay type: ADME, organism-based; details: in vivo; in short: as §1
[40] = Drug uptake in Sprague-Dawley rat fat at 25 to 35 uCi, iv after 1 hr postinjection by […]; assay type: ADME, organism-based, Adipose tissue; details: in vivo; in short: as §1

Chain of Sigma non-opioid intracellular receptor 1 (Q60492 whole entry): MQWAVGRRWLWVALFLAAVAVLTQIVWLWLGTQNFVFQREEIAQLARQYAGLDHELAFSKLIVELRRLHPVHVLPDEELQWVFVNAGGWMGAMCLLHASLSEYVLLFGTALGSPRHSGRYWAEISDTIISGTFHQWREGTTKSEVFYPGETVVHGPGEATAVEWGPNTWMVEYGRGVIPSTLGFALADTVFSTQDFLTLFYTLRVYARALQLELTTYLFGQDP

Ki [1]: 251 nM
SMILES: O=C(c1ccc(F)cc1)C1CCN([C@@H]2Cc3ccccc3C[C@H]2O)CC1 (racemic)

Ki [2]: 298 nM
Ki [3]: 0.25 nM
Ki [1]: 593 nM
Ratio Ki [4]: 1190
SMILES: O=C(c1ccc(Br)cc1)C1CCN([C@@H]2Cc3ccccc3C[C@H]2O)CC1 (racemic)

Drug uptake [5]: 0.187 % ID/g
Drug uptake [6]: 0.35 % ID/g
Drug uptake [7]: 0.814 % ID/g
Drug uptake [8]: 1.239 % ID/g
Drug uptake [9]: 0.048 % ID/g
Drug uptake [10]: 0.031 % ID/g
Drug uptake [11]: 0.034 % ID/g
Drug uptake [12]: 0.112 % ID/g
Drug uptake [13]: 0.108 % ID/g
Drug uptake [14]: 0.094 % ID/g
Drug uptake [15]: 0.047 % ID/g
Drug uptake [16]: 0.399 % ID/g
Drug uptake [17]: 0.071 % ID/g
Drug uptake [18]: 0.15 % ID/g
Drug uptake [19]: 0.027 % ID/g
Drug uptake [20]: 0.194 % ID/g
Drug uptake [21]: 0.051 % ID/g
Drug uptake [22]: 0.087 % ID/g
Drug uptake [23]: 0.136 % ID/g
Drug uptake [24]: 0.022 % ID/g
Drug uptake [25]: 0.532 % ID/g
Drug uptake [26]: 0.188 % ID/g
Drug uptake [27]: 0.052 % ID/g
Drug uptake [28]: 0.291 % ID/g
Drug uptake [29]: 0.022 % ID/g
Drug uptake [30]: 0.277 % ID/g
Drug uptake [31]: 0.692 % ID/g
Drug uptake [32]: 0.904 % ID/g
Drug uptake [33]: 0.041 % ID/g
Drug uptake [34]: 0.051 % ID/g
Drug uptake [35]: 1.849 % ID/g
Drug uptake [36]: 0.194 % ID/g
Drug uptake [37]: 0.332 % ID/g
Drug uptake [38]: 0.416 % ID/g
Drug uptake [39]: 0.791 % ID/g
Drug uptake [40]: 0.154 % ID/g
SMILES: O=C(c1ccc([18F])cc1)C1CCN([C@@H]2Cc3ccccc3C[C@H]2O)CC1 (stereo in doubt; (+))

SMILES: O[C@@H]1CCN(Cc2ccc(F)cc2)C[C@H]1N1CCC(c2ccccc2)CC1
Ki [2]: 21.6 nM
Ki [3]: 0.22 nM
Ki [1]: 35.9 nM
Ratio Ki [4]: 98
